Data on 21 molecules can be found in ChEMBL document CHEMBL2034820, “Discovery, synthesis, and biological evaluation of novel pyrrole derivatives as highly selective potassium-competitive acid blockers” (Bioorg Med Chem, 2012).

Assay [1] can be described thus: Inhibition of H+/K+ATPase in pig gastric microsomes assessed as liberation of inorganic phosphate from ATP hydrolysis after 30 mins. The arrangement: species or system Sus scrofa, Stomach, Microsome. An outline of the steps:
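Porcine gastric mucosal microsomes (Ficoll-interface fraction, stored at -80 C) in 50 mmol/L HEPES-Tris pH 6.5 with 5 mmol/L MgCl2, valinomycin, ±10 mmol/L KCl. Preincubated with compound at 37 C for 30 min, then started by adding 2 mmol/L ATP solution. Stopped with malachite green; Pi read at 620 nm. K+-dependent activity from ± K+ difference; IC50 by sigmoidal dose-response fit.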

Assay [2] deals with Rattus norvegicus. Kind of assay: Inhibition of histamine-induced gastric acid secretion in Jcl:Sprague-Dawley rat at 1 mg/kg, iv administered 3 mins before histamine challenge measured after 3 hrs relative to control. It is filed as functional. The note with it: Stomach. An outline of the steps:
(§1)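 Seven-week-old male SD rats, fasted 24 h with free water, anesthetized with urethane 1.2 g/kg ip and pylorus-ligated. Drug or vehicle given iv just after ligation; histamine 2HCl 30 mg/kg sc 3 min later. After 3 h, gastric contents were centrifuged and titrated to pH 7.0 with 0.1 mol/L NaOH. Total 3 h acid output compared with vehicle.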

The nature of assay [3]: Inhibition of Na+/K+ ATPase in pig cerebral cortex. It is filed as tissue-based, Sus scrofa. The gist of the method: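 Otherwise run as the gastric H+,K+-ATPase assay: compound preincubation at 37 C for 30 min, ATP-started reaction, malachite green phosphate read-out at 620 nm.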
For assay [4], the system named is Rattus norvegicus. Briefly: Inhibition of histamine-induced gastric acid secretion in Jcl:Sprague-Dawley rat at 10 mg/kg, iv administered 3 mins before histamine challenge measured after 3 hrs relative to control. It is filed as functional. The conditions noted are these: Stomach. The gist of the method: as §1
The species named for assay [5] is Sus scrofa. Briefly: Reversible inhibition of H+/K+ATPase in pig gastric microsomes assessed as liberation of inorganic phosphate from ATP hydrolysis at 0.1 uM incubated for 20 mins measured after compound washout. The note with it: Stomach, Microsome. The gist of the method:
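Gastric microsomes incubated with compound (1% DMSO final) at 37 C for 30 min in 50 mmol/L HEPES-Tris pH 6.5, 5 mmol/L MgCl2, 10 mmol/L KCl. Activity measured on an aliquot and on the remainder after washout (30 kDa ultrafiltration, resuspended compound-free). Reaction started with 2 mmol/L ATP, run at 37 C for 20 min; malachite green phosphate read-out; % of 1% DMSO vehicle, n = 2.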

Assay [6] is filed under the species Sus scrofa. Kind of assay: Competitive inhibition of H+/K+ATPase in pig gastric microsomes by Lineweaver-Burk plot analysis. The conditions noted are these: Stomach, Microsome.
The test system of assay [7] is Canis familiaris. Kind of assay: Inhibition of histamine-stimulated gastric acid secretion in heidenhain pouch dog at 1 mg/kg, po prestimulated with histamine 1 day before compound treatment and 1, 3, 6 and 24 hrs post compound treatment measured every 30 mins for 3 times. It is filed as functional, organism-based. The conditions noted are these: Canis lupus familiaris, Stomach. The arrangement: dose 1 mg/kg. The gist of the method: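 Dogs dosed orally in a blinded design (0.2 mL/kg), with vehicle controls. Histamine 2HCl injected sc. Pouch gastric juice collected as three consecutive 30 min periods after each histamine dose. Volume measured, and acid titrated to pH 7.0 with 0.1 mol/L NaOH. Total 90 min acid output at each time expressed as % of pre-dosing value.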

The subject of assay [8] is Canis familiaris. Kind of assay: Inhibition of histamine-stimulated gastric acid secretion in heidenhain pouch dog at 1 mg/kg, po prestimulated with histamine 1 day before compound treatment and 1, 3, 6 and 24 hrs post compound treatment measured after 24 hrs. It is filed as functional, organism-based. The arrangement: dose 1 mg/kg. The conditions noted are these: Canis lupus familiaris, Stomach. An outline of the steps: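 Heidenhain pouch dogs dosed orally (0.2 mL/kg), blinded. Histamine 2HCl given sc 1 day before and at 1, 3, 6 and 24 h post-dose. Pouch juice collected over three consecutive 30 min periods and titrated to pH 7.0 with 0.1 mol/L NaOH. 90 min acid output expressed as % of the pre-dosing value.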

SMILES strings stand for the structures. The source made the active and inactive calls. The calls are words filed in the database; no cut-off is given here. Some results are limits rather than exact numbers.

As a reminder, the IC50 is the concentration that gives 50% inhibition. The inhibition in vivo is the change of the read-out against control, counted positive when it falls. Take `CNCc1cc(-c2ccccc2)n(S(=O)(=O)c2ccc(C(F)(F)F)cc2)c1`: the IC50 in assay [1] worked out at 0.11 µM. Besides, the inhibition in vivo at 1 mg/kg in the assay on Rattus norvegicus [2] is 73%.
In the case of `Cc1ccc(S(=O)(=O)n2cc(C(N)=O)cc2-c2ccccc2)cc1`, the half-maximal inhibitory concentration (IC50) in assay [1] was above 10 µM.
For `CNCc1cc(-c2ccccc2)n(S(=O)(=O)c2ccccc2)c1Cl`, the IC50 was 0.04 µM in assay [1] and above 10 µM in assay [3]. For the same molecule, the inhibition in vivo at 1 mg/kg in the assay with Rattus norvegicus [2] amounted to 49%.
On to `CNCc1cc(-c2ccccc2)n(Cc2ccccc2)c1`, for which the IC50 in assay [1] is 0.51 µM. For the same molecule, in the assay on Rattus norvegicus [4], the inhibition in vivo at 10 mg/kg was 84%.
`CCCCS(=O)(=O)n1cc(CNC)cc1-c1ccccc1`: in assay [1], the IC50 was determined as 0.83 µM.
Still for that read-out and setting: the result for `CNCc1cc(-c2ccccc2)n(C(=O)c2ccccc2)c1` reads above 10 µM.
Take `CNCc1cc(-c2ccccc2)n(S(=O)(=O)c2ccc(C)cc2)c1`: the figures for the IC50 in assay [1] and in assay [3] were 0.055 µM and above 10 µM, respectively. The inhibition entry in the assay filed under Sus scrofa [5] and in the assay filed under Sus scrofa [6] was “Active” throughout. For the same molecule, in the assay with Rattus norvegicus [2], the inhibition in vivo at 1 mg/kg is 66%.
In the case of `CCNCc1cc(-c2ccc3c(c2)OCO3)n(S(=O)(=O)c2ccc(C)cc2)c1`, in assay [1], the IC50 came out at 0.54 µM. Besides, the inhibition in vivo at 10 mg/kg in the assay with Rattus norvegicus [4] is 39%.
Take `Cc1c(OCC(F)(F)F)ccnc1C[S+]([O-])c1nc2ccccc2[nH]1` (stereo unspecified): the inhibition result in the assay on Canis familiaris [7] is “Active”.
As for `CNCc1cc(C2CC2)n(S(=O)(=O)c2ccccc2)c1`, in assay [1], the IC50 is 1.5 µM.
As for `CNCc1cc(-c2ccccc2)n(S(C)(=O)=O)c1`, the IC50 in assay [1] was above 10 µM. Besides, the inhibition in vivo at 10 mg/kg in the assay with Rattus norvegicus [4] is 27%.
On the same counts, the results for `COCc1cc(-c2ccccc2)n(S(=O)(=O)c2ccc(C)cc2)c1` are above 10 µM and -3%.
Regarding `CNCc1cc(-c2ccccc2)n(S(=O)(=O)c2ccccc2)c1`, the IC50 in assay [1] is 0.0094 µM; in assay [3] it was above 10 µM. Also, in the assay with Rattus norvegicus [2], the inhibition in vivo at 1 mg/kg was 96%.
Turning to `Cc1ccc(S(=O)(=O)n2cc(CN)cc2-c2ccccc2)cc1`, the IC50 in assay [1] came out at 0.86 µM.
Consider `CNCc1cn(S(=O)(=O)c2ccccc2)c(-c2ccccc2)c1C`, for which the results for the IC50 in assay [1] and in assay [3] were 0.029 µM and above 10 µM, respectively. Also, the inhibition in vivo at 1 mg/kg in the assay on Rattus norvegicus [2] is 95%.
As for `CNCc1cc(-c2ccccc2)n(S(=O)(=O)c2ccc(OC)cc2)c1`, the half-inhibitory concentration (IC50) in assay [1] is 0.03 µM; in assay [3], above 10 µM. For the same molecule, the inhibition entry in the assay with Canis familiaris [7] and in the assay on Canis familiaris [8] was “Active” in each case. Also, in the assay on Rattus norvegicus [2], the inhibition in vivo at 1 mg/kg was found to be 95%.
For `CN(C)Cc1cc(-c2ccccc2)n(S(=O)(=O)c2ccc(C(F)(F)F)cc2)c1`, the IC50 in assay [1] came to 0.71 µM. For the same molecule, the inhibition in vivo at 10 mg/kg with Rattus norvegicus [4] was found to be 59%.
In the case of `CNC(C)c1cc(-c2ccccc2)n(S(=O)(=O)c2ccc(C(F)(F)F)cc2)c1` (stereo unspecified), the IC50 in assay [1] was 2.3 µM. For the same molecule, the inhibition in vivo at 1 mg/kg in the assay on Rattus norvegicus [2] was -4%.
On the same counts, the results for `CCCCc1cc(CNC)cn1S(=O)(=O)c1ccccc1` are 0.25 µM and -8%.
On to `CCNCc1cc(-c2ccccc2)n(S(=O)(=O)c2ccc(C)cc2)c1`, for which the IC50 in assay [1] is 0.65 µM. In the assay with Rattus norvegicus [4], the inhibition in vivo at 10 mg/kg was 53%.
Turning to `CNCc1cc(-c2ccccc2)n(S(=O)(=O)c2ccccc2)c1C`, the IC50 was 0.025 µM in assay [1] and above 10 µM in assay [3]. Besides, in the assay on Rattus norvegicus [2], the inhibition in vivo at 1 mg/kg was 77%.
